Molecules are shown by their SMILES. In brackets after ≈: the same amount, converted by molar mass. Activity calls are given as the source filed them. No cut-off for these calls is given here.

The test system of data set [1] is Candida albicans. As to the kind of experiment: Antibiofilm activity in Candida albicans ATCC 90028 assessed as early apoptotic morphological changes by measuring crescent-shaped nuclei at 20 uM after 18 hrs by acridine orange/ethidium bromide staining-based confocal laser scanning fluorescence microscopic analysis. Type of data set: functional. The essentials:
(§1)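 Unfixed biofilm cells were dual-stained in situ with acridine orange and ethidium bromide, each at 100 µg/mL. Confocal fluorescence and DIC imaging scored green AO nuclei, crescent-shaped chromatin, reddish-orange late apoptotic/necrotic cells and EB uptake, against untreated control biofilm. […]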

For data set [2], the system named is Candida albicans. As to the kind of experiment: Induction of apoptosis in Candida albicans ATCC 90028 planktonic forms assessed as effect on DNA content of necrotic cells at 4 to 16 ug/ml by ethidium bromide staining based gel electrophoresis and confocal laser scanning microscopy. Type of data set: functional, organism-based.
Data set [3] has as its system Candida albicans. As to the kind of experiment: Disruption of cell wall in Candida albicans SC5314 assessed as decrease in chitin level by measuring chitin mean staining index at 0.07 uM after 18 hrs by calcofluor white staining-based flow cytometric analysis (reference value: 496 +/- 51). Type of data set: functional.
The subject of data set [4] is Candida albicans. As to the kind of experiment: Induction of apoptosis in Candida albicans ATCC 90028 protoplast assessed as necrotic cells at 20 uM after 48 hrs Annexin V-FITC/propidium iodide staining based flow cytometric analysis (reference value: 0.33 +/- 0.20%). Type of data set: functional.
Data set [5] has as its system Candida albicans. As to the kind of experiment: Fungicidal activity against Candida albicans ATCC 90028 assessed as log reduction in cell viability at 10 uM in RPMI medium in presence of sorbitol. Type of data set: functional.
The test system of data set [6] is Candida albicans. As to the kind of experiment: Fungicidal activity against Candida albicans ATCC 90028 assessed as reduction in cell viability in RPMI medium in absence of sorbitol. Type of data set: functional.
In data set [7] the test system is Candida albicans. As to the kind of experiment: Induction of endochitinase release in Candida albicans ATCC 90028 assessed as p-nitrophenyl release from triacetylochitotriose substrate A at 20 uM by chitinolytic activity assay. The class given is functional, organism-based.
Data set [8] has as its system Candida albicans. As to the kind of experiment: Induction of exochitinase release in Candida albicans ATCC 90028 assessed as p-nitrophenyl release from chitobioside substrate C at 20 uM by chitinolytic activity assay. Type of data set: functional, organism-based.
Data set [9] relates to Candida albicans. As to the kind of experiment: Fungicidal activity against Candida albicans ATCC 90028 assessed as log reduction in cell viability at 10 uM in RPMI medium in absence of sorbitol. Type of data set: functional.
Data set [10] has as its system Candida albicans. As to the kind of experiment: Antifungal activity against Candida albicans ATCC 90028 infected in Galleria mellonella larvae infected with 20 uM compound pre-treated cell suspensions assessed as cocoon formation incubated in dark for 144 hrs at 30 degC and measured every 24 hrs (reference value: 65%). Type of data set: organism-based.
Data set [11] deals with Candida albicans. As to the kind of experiment: Induction of apoptosis in Candida albicans ATCC 90028 planktonic forms assessed as increase in DNA damage at 4 ug/ml by ethidium bromide staining based gel electrophoresis and confocal laser scanning microscopy. The class given is functional, organism-based.
Data set [12] deals with Candida albicans. As to the kind of experiment: Antifungal activity against Candida albicans ATCC 90028 assessed as reduction in cell viability at 8 uM at after 48 hrs in presence of ergosterol by XTT assay. Type of data set: functional.
Data set [13] relates to Candida albicans. As to the kind of experiment: Induction of chitinase release in Candida albicans ATCC 90028 assessed as p-nitrophenyl release from N-acetyl-beta-D-glucosaminide at 20 uM by chitinolytic activity assay. The class given is functional, organism-based.
Data set [14] deals with Candida albicans. As to the kind of experiment: Antibiofilm activity in Candida albicans ATCC 90028 assessed as beta-glucan uniform distribution at 20 uM after 18 hrs by Congo red staining-based confocal laser scanning microscopic analysis. The class given is functional, organism-based. The essentials:
(§2)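 Mature C. albicans biofilm cells were stained with 2% Congo Red to detect β-glucan exposure. They were imaged by confocal laser scanning microscopy as fluorescence and fluorescence/DIC overlays. Treated biofilms were compared with untreated control biofilm.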

The test system of the next data set is Galleria mellonella. As to the kind of experiment: Toxicity in Candida albicans ATCC 90028 infected Galleria mellonella larvae infected with 31 uM compound pre-treated cell suspensions assessed as improvement in larvae health index scores incubated in dark for 144 hrs at 30 degC and measured every 24 hrs. The class given is organism-based. Particulars: in vivo.

Data set [15] has as its system Candida albicans. As to the kind of experiment: Antifungal activity against Candida albicans ATCC 90028 infected in Galleria mellonella larvae infected with 31 uM compound pre-treated cell suspensions assessed as cocoon formation incubated in dark for 144 hrs at 30 degC and measured every 24 hrs (reference value: 65%). The class given is functional.
The test system of data set [16] is Candida albicans. As to the kind of experiment: Antifungal activity against Candida albicans ATCC 90028 assessed as reduction in cell viability at 38 uM after 48 hrs in presence of ergosterol by XTT assay. Type of data set: functional. (Formazan colour is commonly taken as a measure of viable cells.)
Data set [17] relates to Candida albicans. As to the kind of experiment: Effect on dilpoid nuclei level in Candida albicans ATCC 90028 planktonic forms at 128 ug/ml by ethidium bromide staining based gel electrophoresis and confocal laser scanning microscopy. The class given is functional, organism-based.
Data set [18] has as its system Candida albicans. As to the kind of experiment: Induction of apoptosis in Candida albicans ATCC 90028 protoplast assessed as viable cells at 248 uM after 48 hrs Annexin V-FITC/propidium iodide staining based flow cytometric analysis (reference value: 96.38 +/- 2.05%). Type of data set: functional. (In flow cytometry, cells or beads pass a laser one at a time.)
Data set [19] relates to Candida albicans. As to the kind of experiment: Induction of apoptosis in Candida albicans ATCC 90028 protoplast assessed as late apoptotic cells at 248 uM after 48 hrs Annexin V-FITC/propidium iodide staining based flow cytometric analysis (reference value: 0.3 +/- 0.30%). The class given is functional.
The subject of data set [20] is Candida albicans. As to the kind of experiment: Effect on dilpoid nuclei level in Candida albicans ATCC 90028 planktonic forms at 0.03 ug/ml by ethidium bromide staining based gel electrophoresis and confocal laser scanning microscopy. Type of data set: functional, organism-based.
The subject of data set [21] is Candida albicans. As to the kind of experiment: Induction of endochitinase release in Candida albicans ATCC 90028 assessed as p-nitrophenyl release from triacetylochitotriose substrate A at 248 uM by chitinolytic activity assay. Type of data set: functional, organism-based.
Data set [22] has as its system Candida albicans. As to the kind of experiment: Disruption of cell wall in Candida albicans SC5314 assessed as decrease in chitin level by measuring chitin mean staining index at 248 uM after 18 hrs by calcofluor white staining-based flow cytometric analysis (reference value: 496 +/- 51). The class given is functional.
In data set [23] the test system is Candida albicans. As to the kind of experiment: Induction of exochitinase release in Candida albicans ATCC 90028 assessed as p-nitrophenyl release from chitobioside substrate C at 248 uM by chitinolytic activity assay. The class given is functional, organism-based.
The subject of data set [24] is Candida albicans. As to the kind of experiment: Induction of apoptosis in Candida albicans ATCC 90028 planktonic forms assessed as effect on DNA content of necrotic cells at 1 to 128 ug/ml by ethidium bromide staining based gel electrophoresis and confocal laser scanning microscopy. Type of data set: functional, organism-based.
The subject of data set [25] is Candida albicans. As to the kind of experiment: Antibiofilm activity in Candida albicans ATCC 90028 assessed as beta-glucan uniform distribution at 248 uM after 18 hrs by Congo red staining-based confocal laser scanning microscopic analysis. The class given is functional, organism-based. The essentials:
as §2

Data set [26] relates to Candida albicans. As to the kind of experiment: Induction of apoptosis in Candida albicans ATCC 90028 protoplast assessed as necrotic cells at 248 uM after 48 hrs Annexin V-FITC/propidium iodide staining based flow cytometric analysis (reference value: 0.33 +/- 0.20%). Type of data set: functional.
Data set [27] concerns Candida albicans. As to the kind of experiment: Antibiofilm activity in Candida albicans ATCC 90028 assessed as cell membrane lysis at 248 uM after 18 hrs by acridine orange/ethidium bromide staining-based confocal laser scanning fluorescence microscopic analysis. The class given is functional, organism-based. In outline: as §1
In data set [28] the test system is Candida albicans. As to the kind of experiment: Induction of apoptosis in Candida albicans ATCC 90028 protoplast assessed as early apoptotic cells at 248 uM after 48 hrs Annexin V-FITC/propidium iodide staining based flow cytometric analysis (reference value: 3.00 +/- 1.65%). The class given is functional.
Data set [29] has as its system Candida albicans. As to the kind of experiment: Antifungal activity against Candida albicans ATCC 90028 infected in Galleria mellonella larvae infected with 31 uM compound pre-treated cell suspensions assessed as reduction in fat body formation in dark for 144 hrs at 30 degC and measured every 24 hrs by hematoxylin and eosin staining-based light microscopic analysis. The class given is functional, organism-based.

One may read the MFC as the lowest tested concentration that kills the fungus rather than only halting it. With `CC(Cn1cnc2c1c(=O)n(C)c(=O)n2C)OCc1cn(CCCn2nc3c(Br)c(Br)c(Br)c(Br)c3n2)nn1` (stereo not given), the “fold change (FC)” value in the data set with Candida albicans [1] is given as 2. In addition, the result in the data set on Candida albicans [2], with Candida albicans [7], with Candida albicans [8] and in the data set with Candida albicans [13] was inactive. For the same compound, the Activity_index in the data set on Candida albicans [3] is listed as 53. For the same compound, the Activity in the data set on Candida albicans [4] came to 93.94%; in the data set with Candida albicans [10] it was 98%; in the data set on Candida albicans [12], 68%. The results for the “log(activity)” value in the data set on Candida albicans [5] and in the data set on Candida albicans [9] were 6.74 and 6.81, respectively. Moreover, the MFC in the data set on Candida albicans [6] stood at 5 µM (≈ 3.97 µg/mL). In addition, the outcome in the data set on Candida albicans [11] and in the data set with Candida albicans [14] was Active.

In the case of `CC(CN1c2ccccc2Sc2ccccc21)OC(=O)OC(C)Cn1cnc2c1c(=O)n(C)c(=O)n2C` (stereo not given), the Activity result with Galleria mellonella is given as “Toxic”; with Candida albicans [15], 98%; in the data set with Candida albicans [16], 92%; in the data set with Candida albicans [18], 2.8%; in the data set with Candida albicans [19], 0.1%; in the data set with Candida albicans [26], 95.9%. Moreover, the Activity with Candida albicans [28] is listed as 1.2%. Also, the outcome with Candida albicans [17], with Candida albicans [20], with Candida albicans [21], in the data set with Candida albicans [23], in the data set with Candida albicans [24] and with Candida albicans [25] was inactive. The Activity_index in the data set on Candida albicans [22] was 550. Also, the outcome in the data set on Candida albicans [27] and in the data set with Candida albicans [29] was Active.

These data come from ChEMBL document CHEMBL4229342, “Synthesis of novel proxyphylline derivatives with dual Anti-Candida albicans and anticancer activity” (Eur J Med Chem, 2018).
